Columns and labels:
[1] = target: RmlC and RmlD (Mycobacterium tuberculosis, UniProt P9WH09); format: biochemical; conditions: read-out: Km of NADPH; cofactor; TDP-KDX at 200 μM
[2] = target: T1, RmlC (Mycobacterium tuberculosis, UniProt P9WH11); experiment: 96-well RmlC/RmlD coupled assay, NADPH absorbance at 340 nm; format: biochemical
[3] = target: T1, RmlC; experiment: Reversibility of inhibition; format: biochemical; conditions: 10 times IC50 pre-incubated 0 or 0.5 hr with 100x RmlC, diluted 100-fold
In short: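 Test compound incubated 0 or 0.5 hr at 25°C with concentrated RmlC in buffer, then diluted 100-fold. RmlD, TDP-KDX and NADPH were added, and activity was followed as the decrease in NADPH fluorescence (340/460 nm) over 200 min. Controls had no compound, or compound added only after dilution.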

[4] = target: T1, RmlC; experiment: Time dependence of the onset of inhibition; format: biochemical; conditions: pre-incubation 0, 1, 2 or 3 hr
In short: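 Test compound came from a 16-point 2-fold serial dilution (2.5 mM top stock) and was diluted in water. It was pre-incubated 0–3 hr with 2x RmlC, RmlD and NADPH in 83.5 mM MOPS. TDP-KDX was then added and NADPH fluorescence followed over 90 min. IC50 came from a 4-parameter logistic fit of percent activity.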

[5] = target: T1, RmlC; experiment: Mode of inhibition: TDP-KDX Km; format: biochemical
[6] = test system: RmlC and RmlD; format: biochemical, Mycobacterium tuberculosis; conditions: read-out: IC50 of the known inhibitor TDP
[7] = Cytotoxicity, CellTiter-Glo luminescence; format: cell-based; conditions: human, human aortic endothelial (HAE) cells

T1 sequence (P9WH11 whole entry, looked up): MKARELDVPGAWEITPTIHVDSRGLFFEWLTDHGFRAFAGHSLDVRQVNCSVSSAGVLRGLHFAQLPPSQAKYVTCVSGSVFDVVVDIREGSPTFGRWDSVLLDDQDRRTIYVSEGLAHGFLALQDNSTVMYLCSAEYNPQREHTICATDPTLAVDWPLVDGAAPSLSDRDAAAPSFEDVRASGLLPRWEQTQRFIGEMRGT
RmlC and RmlD (Mycobacterium tuberculosis, UniProt P9WH09), sequence (P9WH09 whole entry): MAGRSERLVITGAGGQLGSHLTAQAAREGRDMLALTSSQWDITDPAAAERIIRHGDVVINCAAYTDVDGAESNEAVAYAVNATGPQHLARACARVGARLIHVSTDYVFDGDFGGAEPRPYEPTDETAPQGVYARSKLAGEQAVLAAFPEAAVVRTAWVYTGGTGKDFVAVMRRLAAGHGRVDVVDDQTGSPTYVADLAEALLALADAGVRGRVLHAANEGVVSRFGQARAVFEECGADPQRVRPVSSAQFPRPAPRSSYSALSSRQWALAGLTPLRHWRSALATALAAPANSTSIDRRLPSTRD

NC(=O)C1=CN([C@@H]2O[C@H](COP(=O)(O)OP(=O)(O)OC[C@H]3O[C@@H](n4cnc5c(N)ncnc54)[C@H](OP(=O)(O)O)[C@@H]3O)[C@@H](O)[C@H]2O)C=CC1 [NADPH]
Km [1]: 12 µM

C=CCn1c2ccccc2c2nnc(SCn3c(=O)[nH]c4ccccc43)nc21 [SID 7972845]
fold increase of IC50 relative to 77074 [2]: 86 fold

CCn1c2ccccc2c2nnc(SCCCn3c(=O)[nH]c4ccccc43)nc21 [SID 7975595, 1-(3-(5-ethyl-5H-[1,2,4]triazino[5,6-b]indol-3-ylthio)propyl)-1H-benzo[d]imidazol-2(3H)-one]
reversibility of inhibition [3]: fully reversible inhibitor | change of IC50 with pre-incubation time (onset of inhibition) [4]: No such decrease in IC50 was observed | Ki [5]: 0.1 µM | affinity of inhibitor relative to TDP-KDX (Km versus Ki) ([5]; comparison of Km of TDP-KDX and Ki of inhibitor): approximately 2000 fold | mode of inhibition ([5]; versus substrate TDP-KDX): classical competitive inhibitor

Cc1cn([C@H]2C[C@H](O)[C@@H](COP(=O)(O)OP(=O)(O)O)O2)c(=O)[nH]c1=O [TDP, reference compound]
IC50 [6]: 340 µM

O=c1[nH]c2ccccc2n1CCCSc1nnc2c3ccccc3n(Cc3ccccc3)c2n1 [compound 77070]
fold increase of IC50 relative to SID 7975595 (R1 ethyl) [2]: approximately 15 fold

CCCn1c2ccccc2c2nnc(SCCCn3c(=O)[nH]c4ccccc43)nc21 [compound 77071]
fold increase of IC50 relative to 77074 [2]: 10 fold

COc1cccc2c1C(=O)c1c(O)c3c(c(O)c1C2=O)C[C@@](O)(C(=O)CO)C[C@@H]3O[C@H]1C[C@H](N)[C@H](O)[C@H](C)O1 [doxorubicin]
IC50 at 24 h [7]: ~10 µM
